Yeast superoxide: caloric restriction mimetics inhibiting age-related superoxide in yeast. 0.18% of 330,000 active. superoxide response (% of plate mean), % at 10 µM. S. cerevisiae aged cells, superoxide DHE fluorescence; active compounds read low;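 active = superoxide response under a set limit, about three screen SD below normal, cut at about 65% in these data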;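 note: yeast aged for seven days with compound at 30 °C before DHE staining; 100% = average MFI of all compound-treated wells on the plate with controls excluded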
ARFGAP1 inhibitor: inhibitors of rat ARFGAP1. 0.26% of 360,000 active. Q62848. Arfgap1-stimulated ARF1 GTP hydrolysis, GDP FP detection. inhibition, % at 16.5 µM;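 active = inhibition above a per-plate limit, mean inhibition of low control wells plus 3 SD, cut at about 25% in these data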;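 note: 0% = DMSO wells with enzyme and 100% = wells lacking Arfgap1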
Target sequence (Q62848 1-136 limits assumed): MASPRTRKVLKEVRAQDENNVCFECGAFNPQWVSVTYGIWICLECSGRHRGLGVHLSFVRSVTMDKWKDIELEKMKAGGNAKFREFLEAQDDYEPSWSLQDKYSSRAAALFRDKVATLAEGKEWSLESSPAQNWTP
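Material: truncated rat Arfgap1 GAP domain; Incubation: compound-enzyme preincubation 20 min, reaction 120 min, detection 60 min, 25 °C; Read-out: percent inhibition of Arfgap1-stimulated GTP hydrolysis; Technique: FP, GDP Alexa 633 tracer displaced from anti-GDP antibody, 620/688 nm; Controls: No-Arfgap1 wells (100%) versus DMSO full-reaction wells (0%); Replication: single well per compound.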
LANA-H2A inh: blocks KSHV LANA binding to histone H2A/H2B. AID 2629. Q9QR71. cell-free LANA-H2A/H2B peptide, fluorescence polarization. inhibition, % (test concentration not listed). 0.6% of 320,000 active; in the data active = inhibition mostly above about 10%, no sharp cut-off; inactive = mostly below about 6.7%
proCasp7 act: counter-screen: procaspase-7 (human) activation; AID 463210; activation, % at 8.5 µM; recombinant procaspase-7, Ac-DEVD-pNA absorbance 405 nm; D23A/D198A/D206A triple mutant, cannot self-cleave; scale: DMSO 0, 5 µM enzyme 100; 0.093% of 330,000 active;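 active = percent activation above the screen-wide mean plus 3 SD, cut at about 25% in these data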
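Replicates: singlicate. Assay system: Procaspase-7 triple mutant (PC-7 D3A). Signal: 405 nm absorbance of p-nitroaniline. Times: 1 h preincubation, 2 h reaction. Buffer or medium: Zinc-free HEPES pH 7.4 with 300 mM NaCl, 0.01% Triton X-100. Also added: DEVD-pNA substrate. Benchmarks: DMSO wells as 0%, DMSO with 5 µM added PC-7 as 100%.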
procasp3 activ: procaspase-3 (human) activation; recombinant procaspase-3 D3A, Ac-DEVD-pNA absorbance 405 nm; activation, % at 8.5 µM; 0.11% of 330,000 active; P42574;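 active = activation above the mean of all tested compounds plus 3 SD, cut at about 21% in these data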;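 note: 0% = DMSO alone and 100% = DMSO wells spiked with extra 5 µM PC-3 D3A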
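Assay system: Procaspase-3 D3A mutant, all three cleavage aspartates alanine. Buffer or medium: Zinc-free HEPES saline buffer with Triton X-100. Times: 1 h compound preincubation, 2 h substrate hydrolysis at 25 °C. Measured by: 405 nm absorbance of p-nitroaniline, reads at 0 and 120 min. Read-out basis: percent activation relative to control range. Replicates: singlicate.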
ASAP1 GAP inh: ASAP1 ArfGAP inhibition; ASAP1-stimulated ARF1 GTP hydrolysis, GDP FP detection; inhibition, % at 16.5 µM; AID 624377; 0.19% of 360,000 active; Q9ULH1; in the data active = inhibition above about 25%;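 note: 0% = vehicle with enzyme and substrate and 100% = no enzyme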
Target sequence (Q9ULH1 325-724 limits assumed): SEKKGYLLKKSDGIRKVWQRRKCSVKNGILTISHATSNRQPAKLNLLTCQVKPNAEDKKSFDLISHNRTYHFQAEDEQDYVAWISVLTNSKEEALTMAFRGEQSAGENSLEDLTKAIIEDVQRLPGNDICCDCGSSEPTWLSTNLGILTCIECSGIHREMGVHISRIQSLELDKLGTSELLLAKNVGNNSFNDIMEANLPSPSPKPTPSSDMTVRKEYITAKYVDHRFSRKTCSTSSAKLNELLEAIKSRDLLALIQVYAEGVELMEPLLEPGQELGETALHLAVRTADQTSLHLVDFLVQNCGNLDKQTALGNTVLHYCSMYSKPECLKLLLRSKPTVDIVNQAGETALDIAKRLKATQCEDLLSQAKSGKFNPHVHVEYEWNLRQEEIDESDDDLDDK
proCasp7 act trip: counter-screen for procaspase-3 activators: activators of human procaspase-7; shares compounds with procasp3 activ; recombinant procaspase-7, Ac-DEVD-pNA absorbance; asp23/198/206-to-Ala mutant, cannot self-cleave; activation, % at 8.5 µM; 210 tested, under 10 active; AID 488941;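 active = mean activation above a set limit taken from an earlier procaspase-7 screen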;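 note: 0% = DMSO wells and 100% = DMSO plus 5 µM procaspase-7 enzyme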
procasp3 conf: confirmation of human procaspase-3 activators | shares compounds with procasp3 activ | activation, % at 8.5 µM | recombinant PC-3 D3A, Ac-DEVD-pNA absorbance 405 nm; 100% is higher-enzyme control | AID 488954 | 10% of 210 active;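 active = mean activation above a set limit carried over from the earlier primary screen, cut at about 22% in these data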
* hit, by the source's call; i = inactive; · = not tested or not shown. Shown are actives, neighbours in structure and some others; about 1.2% of the full set was active somewhere.

SMILES	Yeast superoxide	ARFGAP1 inhibitor	LANA-H2A inh	proCasp7 act	procasp3 activ	ASAP1 GAP inh	proCasp7 act trip	procasp3 conf
CCc1ccc(NC(=O)c2noc3c2CCCCC3)cc1	111.4	-2.4	-7.8	-5.0	-1.7	-7.2	·	·
CN(C)c1ccc(/C=C/c2ccc3ccccc3[n+]2C)cc1	97.0	-2.2	10.8	-18.9	-5.4	10.3	·	·
O=C(N/N=C/c1c(Nc2cccc(C(F)(F)F)c2)nc2ccccn2c1=O)c1ccccc1[N+](=O)[O-]	95.1	2.8	-1.6	-0.7	16.6	2.0	·	·
Cc1c(C#N)c(=O)oc2ccc3ccccc3c12	103.0	5.5	0.7	18.9	25.8*	5.5	-22.3	-12.0
O=C(Cc1c(O)c2ccccc2[nH]c1=O)NC1CCCCCCC1	89.0	3.5	-0.1	-7.1	22.0*	1.9	0.3	7.1
CCCn1c2ccccc2c2nnc(SCC(=O)Nc3nnc(CC(=O)OCC)s3)nc21	96.6	1.4	2.1	7.9	84.3*	1.5	2.9	4.0
Cc1cccc(N2CCN(CC(=O)NCc3ccccc3)CC2)c1C	98.0	1.3	1.1	3.4	3.5	7.6	·	·
CCOC(=O)c1ccc(NC(=O)c2nc(SC)ncc2Cl)cc1	90.0	6.0	1.6	-1.0	-3.6	-3.8	·	·
Cc1cc2c3nonc3ccc2n1-c1ccccc1	96.6	-1.5	-0.6	20.0	25.1*	-3.1	-21.6	-13.2
COCC(=O)Nc1ccc([N+](=O)[O-])cc1OC	91.4	-4.5	-3.0	15.5	-2.9	-0.7	·	·
CC[C@@H]1C/C=C\Cc2ccccc2[C@H](C(=O)C[C@H](O)CC(C)=O)OC1=O	99.2	-2.3	0.3	-2.4	3.1	-2.5	·	·
CC1(C)CC(=O)C2=C(C1)c1c(ccc3ccccc13)NC2c1ccc(OCC(=O)O)cc1 (stereo not drawn)	96.2	-10.5	-2.7	3.6	0.1	-7.5	·	·
CC1(C)CC(=O)C2=C(C1)c1c(ccc3ccccc13)NC2c1ccc(Br)o1 (stereo not drawn)	95.0	-8.4	-3.4	16.0	29.4*	10.7	31.0*	3.6
CCN(C(=O)c1cnc(OC)cc1C(F)(F)F)c1ccc(Cl)cc1	97.6	14.3	-3.1	-4.3	27.1*	-3.5	2.6	5.2
Cc1ccc(CNC(=O)C(=O)NCC(c2ccco2)N2CCOCC2)cc1 (stereo not drawn)	103.8	-3.9	-0.4	0.6	11.3	9.2	·	·
CN(c1ccccc1)c1ccc(/C=C(\CCC(=O)O)c2nc3ccccc3s2)cc1[N+](=O)[O-]	87.0	-28.8	-1.7	2.1	5.9	1.6	·	·
CC(=O)Nc1ccccc1OCC(=O)NCC(F)(F)F	107.3	-15.1	8.5	0.3	-2.3	-2.3	·	·
COc1ccc(OC)c(C(c2nnnn2Cc2ccccc2)N2CCN(C3CCCCC3)CC2)c1 (stereo not drawn)	92.0	0.5	1.5	-6.9	5.2	1.5	·	·
COc1ccc(C2=NC(=O)/C(=C\c3cc(OC)c(OC)c(OC)c3)O2)cc1	72.4	-0.1	i	23.3	26.0*	-3.9	26.5*	32.6*
N#Cc1c(-c2ccccc2Cl)c2c([nH]c1=O)-c1ccccc1OC2	113.7	-6.1	3.7	3.8	25.9*	-4.1	-21.5	-14.4
COCCn1c(N)c(C(=O)NCc2cccs2)c2nc3ccccc3nc21	124.4	18.9	-0.1	-1.1	64.3*	7.2	-21.2	-16.0
O=C(O)c1c[nH]c(=O)c2ccccc12	103.2	-4.1	-0.2	5.3	10.2	-4.9	·	·
COC(=O)[C@]12C[C@H](CC(=O)NCc3cccs3)C(=O)N(Cc3ccc4c(c3)OCO4)C1=C[C@H](C(C)(C)C)O[C@@H]2C	·	-2.7	·	·	·	-9.4	·	·
CNC(=O)c1c(NC(=O)c2cccc(C)c2)sc2c1CCC2	114.6	-7.8	1.1	-226.4	28.9*	14.8	-3.0	-1.8
CC1(C(=O)NS(=O)(=O)c2ccccc2C(F)(F)F)CCN1C(=O)COc1ccc(Cl)cc1 (stereo not drawn)	·	-1.8	·	·	·	1.2	·	·
SMILES	Yeast superoxide	ARFGAP1 inhibitor	LANA-H2A inh	proCasp7 act	procasp3 activ	ASAP1 GAP inh	proCasp7 act trip	procasp3 conf
[O-][n+]1onc2c1C(N1CCOCC1)CCC2N1CCOCC1 (stereo not drawn)	103.4	-4.1	-2.7	11.1	67.6*	5.0	4.5	4.8
CCCCCCCCN1[C@@H](CC(=O)O)c2ccc(C(F)(F)F)cc2S1(=O)=O	107.8	6.0	-2.5	-1.0	40.1*	-5.9	0.9	3.1
CN(C)/C=N/c1cc(=O)n(C)c(=O)n1Cc1ccccc1	·	-1.4	4.1	-5.7	3.0	2.5	·	·
COC(=O)c1sc2nc(CN3CCN(c4cccc(C(F)(F)F)c4)CC3)[nH]c(=O)c2c1C	91.2	-7.7	2.5	-1.2	2.5	-8.0	·	·
N#Cc1cc(S(=O)(=O)c2ccc(Cl)cc2)c(N)[nH]c1=O	102.5	-28.7	-5.8	21.0	23.1*	5.9	-20.2	-14.8
Oc1ccc(N=Cc2ccc(-c3cccs3)s2)cc1	131.4	-1.0	6.5	23.5	35.2*	5.0	-21.8	-12.4
O=C(Nc1cccc(C(=O)O)c1)/C(=C\c1ccc(F)cc1)NC(=O)c1ccco1	94.0	-11.0	1.4	0.4	4.5	-1.9	·	·
CCCC(=O)OC[C@H]1CN(C2CCCC2)S(=O)(=O)c2c(Oc3ccc(F)cc3OC)cccc2O1	·	10.3	·	·	·	3.3	·	·
O=C(NN1C(=O)C2C3C=CC(C3)C2C1=O)c1cccc(Cl)c1 (stereo not drawn)	100.7	-1.6	4.9	-8.1	23.9*	15.2	4.4	2.7
Cc1sc(NC(=O)CCCC(=O)O)c(C#N)c1C	104.7	2.4	-4.0	-7.7	21.8*	5.4	-7.0	-0.9
O=C(C1CC(=O)N(c2ccc(Cl)cc2)C1)N1CCN(Cc2ccc3c(c2)OCO3)CC1 (stereo not drawn)	79.2	14.8	-0.1	2.3	5.8	2.9	·	·
O=C(N[C@H](C(=O)N1CCC[C@H]1C(=O)NCCc1ccccc1Cl)c1ccccc1)C1CCCC1	·	13.3	·	·	·	7.7	·	·
O=c1c(O)c(-c2cccs2)oc2ccccc12	86.5	2.6	0.6	14.8	26.6*	-2.0	1.1	4.8
CCCc1[nH]nc2c1C(c1cccc(OC(=O)c3ccco3)c1)C(C#N)=C(N)O2 (stereo not drawn)	85.1	17.3	4.1	9.2	21.3*	-2.6	0.1	3.7
CCOc1ccccc1OC(=O)CN1C(=O)c2ccccc2C1=O	106.0	8.0	-6.1	-2.1	7.8	-1.3	·	·
O=C(c1ccc(N2CCCC2=O)cc1)N1CCN(c2ccc(Cl)cc2)CC1	100.3	1.7	-1.1	0.3	1.2	7.2	·	·
Cc1cc2nc(-c3ccccc3)cc(=O)n2[nH]1	114.2	4.8	1.9	2.8	22.7*	-4.9	-0.2	2.6

Assay outcomes as filed in PubChem.
